From ChEMBL document CHEMBL4373718, “Germacrane Sesquiterpenoids as a New Type of Anticardiac Fibrosis Agent Targeting Transforming Growth Factor β Type I Receptor” (J Med Chem, 2019)
Active and inactive are the calls of the source. No cut-off for these calls is given here.

Columns and labels:
Rattus norvegicus [1] = assay: Antifibrotic activity in abdominal aortic constriction Sprague-Dawley rat model of cardiac fibrosis assessed as decrease in heart alpha-SMA level at 5 mg/kg, ip administered once daily for 4 weeks measured post-last dose by immunohistochemical analysis relative to control; format: functional; parameters: scale not given: the % may be the effect or the level left
In short: (§1)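 Male SD rats (200–250 g) with abdominal aortic constriction (suture tied over a 21-G probe above the renal arteries), under pentobarbital 30 mg/kg ip. Dosed ip daily for 4 weeks. Vehicle was saline with 0.5% DMSO and 5% Kolliphor HS 15. Groups: sham, AAC, AAC+nifedipine 10 mg/kg, n=8 each. Formalin-fixed paraffin sections 4 µm thick; FN and α-SMA by immunohistochemistry, collagen by Masson's trichrome; stained area measured.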

[2] = target: T1, TGF-beta receptor type-1 (Rattus norvegicus) (UniProt P80204); assay: Inhibition of TGFbeta1 receptor in TGFbeta1-stimulated Sprague-Dawley rat cardiac fibroblasts assessed as reduction in alpha-SMA expression measured after 12 hrs by Western blot analysis
T1 sequence (whole entry): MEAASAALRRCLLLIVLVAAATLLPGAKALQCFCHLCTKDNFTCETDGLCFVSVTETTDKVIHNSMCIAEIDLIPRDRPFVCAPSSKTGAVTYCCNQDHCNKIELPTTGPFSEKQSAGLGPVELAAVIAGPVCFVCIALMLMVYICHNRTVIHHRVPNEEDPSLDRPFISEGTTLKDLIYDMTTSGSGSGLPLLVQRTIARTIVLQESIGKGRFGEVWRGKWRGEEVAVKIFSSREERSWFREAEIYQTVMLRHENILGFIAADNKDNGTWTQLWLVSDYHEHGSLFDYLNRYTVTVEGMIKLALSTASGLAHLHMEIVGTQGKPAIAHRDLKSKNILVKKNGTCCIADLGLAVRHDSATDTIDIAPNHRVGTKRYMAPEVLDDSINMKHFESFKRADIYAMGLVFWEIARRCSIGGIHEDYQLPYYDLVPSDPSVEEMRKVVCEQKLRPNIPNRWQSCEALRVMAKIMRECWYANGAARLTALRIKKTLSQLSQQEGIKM
In short: (§2)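 Primary rat cardiac fibroblasts (passages 2–4, 3×10^5 per well) treated with compound plus 10 ng/mL TGFβ1 for 12 h; tested at 2.5, 5 and 10 µM. Lysates run on 10% SDS-PAGE (30 µg protein), probed for FN, α-SMA and collagen I/III, and quantified by densitometry against GAPDH. N=3 independent experiments.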

[3] = target: T1, TGF-beta receptor type-1 (Rattus norvegicus); assay: Inhibition of TGFbeta1 receptor in TGFbeta1-stimulated Sprague-Dawley rat cardiac fibroblasts assessed as reduction in Smad3 nuclear translocation at 10 uM measured after 5 mins by DAPI staining-based laser confocal microscopic analysis
In short: (§3)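 Primary rat cardiac fibroblasts treated with 10 µM compound plus 10 ng/mL TGFβ1 for 5 min. Fixed in 4% PFA, permeabilized with 0.1% Triton X-100, blocked with goat serum. Stained with anti-Smad2 or anti-Smad3 overnight at 4 °C, then Alexa 594 secondary and DAPI nuclear stain. Imaged by confocal microscopy.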

Rattus norvegicus [4] = assay: Antifibrotic activity in abdominal aortic constriction Sprague-Dawley rat model of cardiac fibrosis assessed as systolic left ventricular posterior wall thickness at 5 mg/kg, ip administered once daily for 4 weeks measured post-last dose by echocardiography (reference value: 3.62 +/- 0.26 mm); format: functional
Rattus norvegicus [5] = assay: Antifibrotic activity in abdominal aortic constriction Sprague-Dawley rat model of cardiac fibrosis assessed as down regulation of alpha-SMA expression in heart at 5 mg/kg, ip administered once daily for 4 weeks measured post-last dose by Western blot analysis; format: functional, organism-based
In short: (§4)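 AAC rats dosed ip daily for 4 weeks, n=8 per group. Hearts homogenized in lysis buffer with protease and phosphatase inhibitors and spun at 12,000 rpm for 30 min at 4 °C. Nuclear and cytoplasmic fractions prepared with a kit. Protein measured by BCA; 30 µg run on 10% SDS-PAGE, transferred to PVDF and immunoblotted; bands quantified by densitometry.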

Rattus norvegicus [6] = assay: Antifibrotic activity in abdominal aortic constriction Sprague-Dawley rat model of cardiac fibrosis assessed as down regulation of collagen expression in heart at 5 mg/kg, ip administered once daily for 4 weeks measured post-last dose by Western blot analysis; format: functional, organism-based; in short: as §4
[7] = target: T1, TGF-beta receptor type-1 (Rattus norvegicus); assay: Inhibition of TGFbeta1 receptor in TGFbeta1-stimulated Sprague-Dawley rat cardiac fibroblasts assessed as reduction in collagen 1 expression measured after 12 hrs by Western blot analysis; in short: as §2
Rattus norvegicus [8] = assay: Antifibrotic activity in abdominal aortic constriction Sprague-Dawley rat model of cardiac fibrosis assessed as decrease in heart collagen level at 5 mg/kg, ip administered once daily for 4 weeks measured post-last dose by Masson's trichrome staining-based histological analysis relative to control; format: functional; parameters: scale not given: the % may be the effect or the level left; in short: as §1
[9] = target: T1, TGF-beta receptor type-1 (Rattus norvegicus); assay: Inhibition of TGFbeta1 receptor in TGFbeta1-stimulated Sprague-Dawley rat cardiac fibroblasts assessed as reduction in Smad2 nuclear translocation at 10 uM measured after 5 mins by DAPI staining-based laser confocal microscopic analysis; in short: as §3
Rattus norvegicus [10] = assay: Antifibrotic activity in abdominal aortic constriction Sprague-Dawley rat model of cardiac fibrosis assessed as reduction in Smad3 nuclear translocation in heart at 5 mg/kg, ip administered once daily for 4 weeks measured post-last dose by Western blot analysis; format: functional, organism-based; in short: as §4
Rattus norvegicus [11] = assay: Antifibrotic activity in abdominal aortic constriction Sprague-Dawley rat model of cardiac fibrosis assessed as reduction in Smad2 phosphorylation in heart at 5 mg/kg, ip administered once daily for 4 weeks measured post-last dose by Western blot analysis; format: functional, organism-based; in short: as §4
[12] = target: T1, TGF-beta receptor type-1 (Rattus norvegicus); assay: Inhibition of TGFbeta1 receptor in TGFbeta1-stimulated Sprague-Dawley rat cardiac fibroblasts assessed as reduction in collagen 3 expression measured after 12 hrs by Western blot analysis; in short: as §2
Rattus norvegicus [13] = assay: Antifibrotic activity in abdominal aortic constriction Sprague-Dawley rat model of cardiac fibrosis assessed as diastolic left ventricular internal diameter at 5 mg/kg, ip administered once daily for 4 weeks measured post-last dose by echocardiography (reference value: 7.60 +/- 0.63 mm); format: functional
Rattus norvegicus [14] = species on record: Rattus norvegicus; assay: Effect on TGFbeta1 receptor expression in TGFbeta1-stimulated Sprague-Dawley rat cardiac fibroblasts at 2.5 to 10 uM measured after 5 mins by Western blot analysis; format: functional
[15] = target: T1, TGF-beta receptor type-1 (Rattus norvegicus); assay: Inhibition of TGFbeta1 receptor in TGFbeta1-stimulated Sprague-Dawley rat cardiac fibroblasts assessed as reduction in fibronectin mRNA expression at 2.5 to 10 uM measured after 12 hrs by qRT-PCR analysis
In short: (§5)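 Primary rat cardiac fibroblasts (3×10^5 per well) treated with compound plus 10 ng/mL TGFβ1 for 12 h. Total RNA extracted and target transcripts measured by SYBR Green qRT-PCR, normalized to GAPDH.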

Rattus norvegicus [16] = assay: Antifibrotic activity in abdominal aortic constriction Sprague-Dawley rat model of cardiac fibrosis assessed as reduction in Smad2 nuclear translocation in heart at 5 mg/kg, ip administered once daily for 4 weeks measured post-last dose by Western blot analysis; format: functional, organism-based; in short: as §4
[17] = target: T1, TGF-beta receptor type-1 (Rattus norvegicus); assay: Inhibition of TGFbeta1 receptor in TGFbeta1-stimulated Sprague-Dawley rat cardiac fibroblasts assessed as reduction in alpha-SMA mRNA expression at 2.5 to 10 uM measured after 12 hrs by qRT-PCR analysis; in short: as §5
[18] = Effect on total Smad3 expression in TGFbeta1-stimulated Sprague-Dawley rat cardiac fibroblasts at 10 uM measured after 5 to 30 mins by Western blot analysis; format: ADME
Rattus norvegicus [19] = species on record: Rattus norvegicus; assay: Effect on TGFbeta2 receptor expression in TGFbeta1-stimulated Sprague-Dawley rat cardiac fibroblasts at 2.5 to 10 uM measured after 5 mins by Western blot analysis; format: functional

Compound: C=C(C)[C@@H]1C/C=C(\C)C(=O)CCC2=C[C@@H]1OC2=O
- Activity (Rattus norvegicus [1]): 88.8%
- inhibition [2]: Dose-dependent effect
- inhibition [3]: Active
- Activity (Rattus norvegicus [4]): 3.23 mm
- Activity (Rattus norvegicus [5]): Active
- Activity (Rattus norvegicus [6]): Active
- inhibition [7]: Dose-dependent effect
- Activity (Rattus norvegicus [8]): 65.6%
- inhibition [9]: Active
- Activity (Rattus norvegicus [10]): Active
- Activity (Rattus norvegicus [11]): Active
- inhibition [12]: Dose-dependent effect
- Activity (Rattus norvegicus [13]): 8.3 mm
- Activity (Rattus norvegicus [14]): inactive
- inhibition [15]: Active
- Activity (Rattus norvegicus [16]): Active
- inhibition [17]: Active
- Activity [18]: Non-Toxic
- Activity (Rattus norvegicus [19]): inactive
